Experimental data pooled from the literature.
Protocols differ between the studies behind these lines.
Target: Serine/threonine-protein kinase TAO3 (TAOK3, Homo sapiens, UniProt Q9H2K8)
Sequence (Q9H2K8 1-898, as in one of the studies): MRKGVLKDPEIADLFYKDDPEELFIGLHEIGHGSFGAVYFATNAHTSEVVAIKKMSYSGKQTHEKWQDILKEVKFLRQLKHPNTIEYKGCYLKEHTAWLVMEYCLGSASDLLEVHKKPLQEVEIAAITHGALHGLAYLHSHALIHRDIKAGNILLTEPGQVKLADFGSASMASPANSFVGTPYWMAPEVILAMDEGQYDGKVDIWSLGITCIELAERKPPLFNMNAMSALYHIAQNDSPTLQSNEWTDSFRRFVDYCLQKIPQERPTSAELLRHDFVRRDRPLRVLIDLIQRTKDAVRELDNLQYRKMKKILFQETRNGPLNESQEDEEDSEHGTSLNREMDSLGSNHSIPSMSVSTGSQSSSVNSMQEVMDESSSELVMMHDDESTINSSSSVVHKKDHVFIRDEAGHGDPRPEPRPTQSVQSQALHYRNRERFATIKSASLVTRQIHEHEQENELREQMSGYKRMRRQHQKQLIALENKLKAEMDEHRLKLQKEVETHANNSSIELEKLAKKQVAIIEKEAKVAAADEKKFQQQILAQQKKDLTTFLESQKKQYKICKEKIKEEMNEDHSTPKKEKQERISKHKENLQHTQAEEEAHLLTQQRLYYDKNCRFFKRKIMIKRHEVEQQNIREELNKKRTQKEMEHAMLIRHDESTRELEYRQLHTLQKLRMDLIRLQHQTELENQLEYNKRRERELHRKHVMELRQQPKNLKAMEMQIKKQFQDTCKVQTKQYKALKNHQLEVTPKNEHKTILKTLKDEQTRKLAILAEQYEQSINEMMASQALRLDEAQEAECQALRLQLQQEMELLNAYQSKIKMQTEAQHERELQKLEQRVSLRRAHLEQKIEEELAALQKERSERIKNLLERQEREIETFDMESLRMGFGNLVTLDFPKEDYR

SMILES	assay	conditions	quantity	value
CCN(CC)c1ccc(C2=NNC(=O)CC2C)cc1[N+](=O)[O-] (centres unmarked)	enzyme activity, inhibitor	10 µM	remaining activity	95%
O=C(O)[C@@H]1[C@@H](Cn2nnc3ccccc3c2=O)CC[C@H]1C(=O)c1ccc(OCCC2CCOCC2)cc1	cell-free assay, competition with immobilised ligand	1 µM	remaining binding	100%
Cc1cc(NC(=O)c2cccc3cc(-c4cccc5[nH]nc(N)c45)ccc23)ccc1F	enzyme activity, inhibitor	0.1 µM	activity vs control	96%
CCOc1cc(-c2nncn2C)ccc1Nc1ncc2cc(C)nc(NCC(C)(C)C)c2n1	cell-free assay, TR-FRET	1 µM	inhibition	≤ 15%
O=C1Nc2ccc(Cl)cc2C1=Cc1cc(Cl)c(O)c(Cl)c1	cell-free assay	0.5 µM	remaining signal	50.6%
Cc1sc(C(=O)NC2COC2)cc1-n1cc(NC(=O)Nc2c(F)cccc2Cl)cn1	enzyme activity, inhibitor	10 µM	remaining activity	98%
N#CCCc1ccc2c(c1)-c1[nH]c3ccc([N+](=O)[O-])cc3c1CC(=O)N2	cell-free assay	0.5 µM	remaining signal	66%
COc1cc(-c2cc(-c3ccc(N4CCNCC4)cc3)cnc2C)cc(OC)c1OC	enzyme activity, inhibitor	1 µM	inhibition	3%
Cc1nc(C2CCN(C(=O)c3ccc(OC(F)(F)F)cc3N)CC2)c2ncc(N3CCN(C)CC3)cc2n1	cell-free assay, competition with immobilised ligand	1 µM	remaining binding	100%
Cc1cnc(NC2CCOCC2)nc1-n1cnc(C(=O)NC(CN)c2cc(F)cc(Cl)c2)c1 (centres unmarked)	enzyme activity, inhibitor, radiometric	1 µM	remaining activity	89%
CN1CC(Oc2cnc(C#N)cc2-c2ccn3nc(NC(=O)C4CC4)cc3c2)C1	enzyme activity, inhibitor	1 µM	inhibition	-4%
CC(C)(O)[C@H]1CC[C@H](Nc2ccc3ncc(-c4cccc(C(F)(F)F)c4)n3n2)CC1	enzyme activity, inhibitor	1 µM	remaining activity	75.1%
Cc1nccc(COC(=O)N2C[C@@H]3[C@@H](CNC(=O)c4ccc5[nH]nnc5c4)[C@@H]3C2)n1	cell-free assay, competition with immobilised ligand	1 µM	remaining binding	83%
COc1cc(Nc2c(C#N)cnc3cc(OCCCN4CCN(C)CC4)c(OC)cc23)c(Cl)cc1Cl	cell-free assay	0.5 µM	remaining signal	71.3%
Cc1ccc(C(=O)Nc2ccc(CN3CCN(C)CC3)c(C(F)(F)F)c2)cc1C#Cc1cnc2cccnn12	enzyme activity, inhibitor	23.5 nM	remaining activity	28%
CC1=C(C#N)C(c2ccc3c(c2)c(NC(=O)c2ccccc2C)nn3C)C(C#N)=C(C)N1	cell-free assay, competition with immobilised ligand	1 µM	remaining binding	80%
CC(C)(C)c1nc(-c2cccc(NS(=O)(=O)c3c(F)cccc3F)c2F)c(-c2ccnc(N)n2)s1	enzyme activity, inhibitor, radiometric	1 µM	remaining activity	91%
Cc1ccc(Nc2nccc(N(C)c3ccc4c(C)n(C)nc4c3)n2)cc1S(N)(=O)=O	enzyme activity, inhibitor	10 µM	inhibition	96%
O=C1NC(=O)c2cc(Nc3ccc(F)cc3)c(Nc3ccc(F)cc3)cc21	cell-free assay	0.5 µM	remaining signal	89.9%
CN(C)C(=O)Cn1cc(-c2nc(C3(c4ccc(-c5cnc(N)nc5)cc4)CC3)no2)cn1	cell-free assay, competition with immobilised ligand	1 µM	remaining binding	67%
C#Cc1cccc(Nc2ncnc3cc(OCCOC)c(OCCOC)cc23)c1	cell-free assay	0.5 µM	remaining signal	106%
CCCCN(CCCC)C(=O)CN1C[C@H](c2cc(OC)c3c(c2)OCO3)[C@@H](C(=O)O)[C@@H]1CC(C)(C)CCC	cell-free assay, competition with immobilised ligand	1 µM	remaining binding	63.2%
CN(C)c1nccc(-c2cnn3ncccc23)n1	binding	1 µM	remaining binding	73%
